MIC80 data for 9 compounds are collected here from ChEMBL document CHEMBL4673173, “Cyrene(TM) is a green alternative to DMSO as a solvent for antibacterial drug discovery against ESKAPE pathogens” (RSC Med Chem, 2020).

Values after ≈ are worked out from the molar mass of the structure shown. Counter-ions that a name gives are not always drawn. Active and inactive are the calls of the source. The rule behind the calls is not given here. Bridge positions count the residues as written; N and C are the ends. Square brackets hold non-standard residues; d marks the D form. Peptide text beside a SMILES is read from it. * marks the point of attachment. X1 = CC[C@H](C)CCCCC(=O)*; Dab = NCC[C@H](N)C(=O)O

For assay [1], the system named is Pseudomonas aeruginosa. In words: Antibacterial activity against Pseudomonas aeruginosa […] by broth microdilution method. Type of assay: functional. The method in brief: (§1)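 Antibiotics were dissolved as stock solutions in either DMSO or Cyrene™, neat or mixed with water, at 5–10 mM (stock). Each drug was tested in parallel with both vehicles. Growth inhibition was read as MIC80 […]. NA means no activity at the highest concentration tested.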
A general note: In broth dilution the organism is exposed to a series of concentrations in liquid medium.

Assay [2] has as its system Escherichia coli. In words: Antibacterial activity against Escherichia coli ATCC 25922 by broth microdilution method. Type of assay: functional. Summed up: as §1
Assay [3] deals with Klebsiella pneumoniae. In words: Antibacterial activity against Klebsiella pneumoniae ATCC 700603 by broth microdilution method. The format is functional. Summed up:
as §1

The test system of assay [4] is Enterococcus faecalis. In words: Antibacterial activity against Enterococcus faecalis ATCC 51299 by broth microdilution method. Type of assay: functional. The method in brief: as §1
Assay [5] has as its system Staphylococcus aureus. Kind of assay: Antibacterial activity against Staphylococcus aureus ATCC 43300 by broth microdilution method. Type of assay: functional. The method in brief: as §1
The test system of assay [6] is Acinetobacter baumannii. In words: Antibacterial activity against Acinetobacter baumannii ATCC 19606 by broth microdilution method. The format is functional, ATCC 19606 = CIP 70.34 = JCM 6841. Summed up: as §1
For assay [7], the system named is Staphylococcus aureus. In words: microbe, parasite or virus in culture. The format is functional. The note with it: ATCC 43300.
For assay [8], the system named is Klebsiella pneumoniae. In words: Antibacterial activity against Klebsiella pneumoniae ATCC 700603 using cyrene as solvent by broth microdilution method. Type of assay: functional.
Assay [9] deals with Pseudomonas aeruginosa. In words: Antibacterial activity against Pseudomonas aeruginosa ATCC 27893 using DMSO as solvent by broth microdilution method. The format is functional.
Assay [10] has as its system Enterococcus faecalis. In words: microbe, parasite or virus in culture. Type of assay: functional. The note with it: ATCC 51299.
In assay [11] the test system is Klebsiella pneumoniae. Kind of assay: Antibacterial activity against Klebsiella pneumoniae ATCC 700603 using DMSO as solvent by broth microdilution method. The format is functional.
The subject of assay [12] is Enterococcus faecalis. In words: microbe, parasite or virus in culture. The following applies: ATCC 51299. Type of assay: functional. This is another data set of the same source.
The subject of assay [13] is Acinetobacter baumannii. In words: Antibacterial activity against Acinetobacter baumannii ATCC 19606 using cyrene as solvent by broth microdilution method. The format is functional. The following applies: ATCC 19606 = CIP 70.34 = JCM 6841.
The subject of assay [14] is Staphylococcus aureus. Kind of assay: microbe, parasite or virus in culture. The format is functional. The following applies: ATCC 43300. This is another data set of the same source.
Assay [15] deals with Acinetobacter baumannii. Kind of assay: Antibacterial activity against Acinetobacter baumannii ATCC 19606 using DMSO as solvent by broth microdilution method. Type of assay: functional. The following applies: ATCC 19606 = CIP 70.34 = JCM 6841.
For assay [16], the system named is Pseudomonas aeruginosa. In words: Antibacterial activity against Pseudomonas aeruginosa ATCC 27893 using cyrene as solvent by broth microdilution method. The format is functional.
Assay [17] concerns Escherichia coli. In words: Antibacterial activity against Escherichia coli ATCC 25922 using DMSO as solvent by broth microdilution method. Type of assay: functional.
Assay [18] deals with Escherichia coli. In words: Antibacterial activity against Escherichia coli ATCC 25922 using cyrene as solvent by broth microdilution method. Type of assay: functional.
Assay [19] relates to Enterococcus faecalis. The following applies: ATCC 51299.
For assay [20], the system named is Staphylococcus aureus. The note with it: ATCC 43300.
In assay [21] the test system is Staphylococcus aureus. The note with it: ATCC 43300. This is another data set of the same source.
Assay [22] has as its system Enterococcus faecalis. The note with it: ATCC 51299. This is another data set of the same source.
Assay [23] relates to Klebsiella pneumoniae. The note with it: 700603.
Assay [24] relates to Klebsiella pneumoniae. The following applies: 700603. This is another data set of the same source.
The test system of assay [25] is Pseudomonas aeruginosa. The following applies: ATCC 27893.
Assay [26] relates to Acinetobacter baumannii. The following applies: ATCC 19606 = CIP 70.34 = JCM 6841.
Assay [27] has as its system Pseudomonas aeruginosa. The note with it: ATCC 27893. The source holds these as a separate data set.
In assay [28] the test system is Escherichia coli. The note with it: ATCC 25922.
Assay [29] has as its system Escherichia coli. The following applies: ATCC 25922. This is another data set of the same source.
Assay [30] has as its system Acinetobacter baumannii. The note with it: ATCC 19606 = CIP 70.34 = JCM 6841. The source holds these as a separate data set.

On to `C[S+](C)[O-]` [DIMETHYL SULFOXIDE], for which the MIC80 amounted to 16 %v/v against Pseudomonas aeruginosa [1]; 10 %v/v in the assay with Escherichia coli [2]; 16 %v/v against Klebsiella pneumoniae [3]; 8 %v/v in the assay with Enterococcus faecalis [4]; 16 %v/v against Staphylococcus aureus [5]; 16 %v/v against Acinetobacter baumannii [6].

Turning to `O=C(O)c1cn(C2CC2)c2cc(N3CCNCC3)c(F)cc2c1=O` [CIPROFLOXACIN HYDROCHLORIDE], the MIC80 was 1.6 µM in the assay with Staphylococcus aureus [7]; 0.39 µM against Klebsiella pneumoniae [8]; 0.39 µM in the assay on Pseudomonas aeruginosa [9]; 0.39 µM in the assay with Enterococcus faecalis [10]; 0.39 µM in the assay on Klebsiella pneumoniae [11]; 0.39 µM with Enterococcus faecalis [12]. Further, the MIC80 with Acinetobacter baumannii [13] turned out to be 1.6 µM; in the assay on Staphylococcus aureus [14] it was 1.6 µM; against Acinetobacter baumannii [15], 1.6 µM; in the assay on Pseudomonas aeruginosa [16], 0.39 µM.

For the compound `C[C@H]1COc2c(N3CCN(C)CC3)c(F)cc3c(=O)c(C(=O)O)cn1c23` [LEVOFLOXACIN], the MIC80 in the assay on Escherichia coli [17] stood at 0.019 µM (≈ 0.00687 µg/mL); against Staphylococcus aureus [7], 0.78 µM (≈ 0.282 µg/mL); against Klebsiella pneumoniae [8], 0.78 µM (≈ 0.282 µg/mL); against Pseudomonas aeruginosa [9] it was 1.6 µM (≈ 0.578 µg/mL); in the assay with Enterococcus faecalis [10] it was 0.19 µM (≈ 0.0687 µg/mL); in the assay with Klebsiella pneumoniae [11] it was 0.78 µM (≈ 0.282 µg/mL). In addition, the MIC80 against Enterococcus faecalis [12] was 0.39 µM (≈ 0.141 µg/mL); with Acinetobacter baumannii [13], 0.39 µM (≈ 0.141 µg/mL); against Staphylococcus aureus [14] it was 0.78 µM (≈ 0.282 µg/mL); in the assay on Acinetobacter baumannii [15], 0.39 µM (≈ 0.141 µg/mL); against Pseudomonas aeruginosa [16], 1.6 µM (≈ 0.578 µg/mL); against Escherichia coli [18], 0.019 µM (≈ 0.00687 µg/mL).

For the compound `NC[C@H]1O[C@H](O[C@H]2[C@H](O)[C@@H](O[C@H]3O[C@H](CO)[C@@H](O)[C@H](N)[C@H]3O)[C@H](N)C[C@@H]2N)[C@H](N)C[C@@H]1O` [TOBRAMYCIN], the MIC80 entry with Enterococcus faecalis [19], with Staphylococcus aureus [20], in the assay on Staphylococcus aureus [21] and in the assay with Enterococcus faecalis [22] was “inactive” in each case. The MIC80 is 0.78 µM (≈ 0.365 µg/mL) against Escherichia coli [17]; 13 µM (≈ 6.08 µg/mL) against Klebsiella pneumoniae [8]; 1.6 µM (≈ 0.748 µg/mL) with Pseudomonas aeruginosa [9]; 13 µM (≈ 6.08 µg/mL) with Klebsiella pneumoniae [11]; 3.1 µM (≈ 1.45 µg/mL) against Acinetobacter baumannii [13]; 3.1 µM (≈ 1.45 µg/mL) in the assay with Acinetobacter baumannii [15]. Further, the figures for the MIC80 in the assay with Pseudomonas aeruginosa [16] and against Escherichia coli [18] were 1.6 µM (≈ 0.748 µg/mL) and 0.78 µM (≈ 0.365 µg/mL), respectively.

As to `O=C1CC[C@H]2CO[C@@H]1O2`, the MIC80 with Pseudomonas aeruginosa [1] worked out at 8 %v/v; in the assay on Escherichia coli [2], 5 %v/v; in the assay on Klebsiella pneumoniae [3] it was 8 %v/v; in the assay on Enterococcus faecalis [4], 4 %v/v; in the assay with Staphylococcus aureus [5], 8 %v/v; in the assay on Acinetobacter baumannii [6], 8 %v/v.

Consider `CC[C@H](C)CCCCC(=O)N[C@@H](CCN)C(=O)N[C@H](C(=O)N[C@@H](CCN)C(=O)N[C@H]1CCNC(=O)[C@H]([C@@H](C)O)NC(=O)[C@H](CCN)NC(=O)[C@H](CCN)NC(=O)[C@H](CC(C)C)NC(=O)[C@@H](Cc2ccccc2)NC(=O)[C@H](CCN)NC1=O)[C@@H](C)O` (X1-[Dab]T[Dab][Dab][Dab][dF]L[Dab][Dab]T; lactam 4-C), for which the MIC80 result in the assay with Enterococcus faecalis [19], in the assay on Staphylococcus aureus [20], with Staphylococcus aureus [21] and with Enterococcus faecalis [22] was “inactive” throughout. The MIC80 in the assay on Escherichia coli [17] was determined as 1.6 µM (≈ 1.93 µg/mL); against Klebsiella pneumoniae [8] it was 1.6 µM (≈ 1.93 µg/mL); with Pseudomonas aeruginosa [9], 3.1 µM (≈ 3.73 µg/mL); against Klebsiella pneumoniae [11], 1.6 µM (≈ 1.93 µg/mL); with Acinetobacter baumannii [13] it was 1.6 µM (≈ 1.93 µg/mL); in the assay on Acinetobacter baumannii [15], 1.6 µM (≈ 1.93 µg/mL). The MIC80 worked out at 3.1 µM (≈ 3.73 µg/mL) in the assay on Pseudomonas aeruginosa [16] and 1.6 µM (≈ 1.93 µg/mL) against Escherichia coli [18].

As to `CN(C)[C@@H]1C(O)=C(C(N)=O)C(=O)[C@@]2(O)C(O)=C3C(=O)c4c(O)cccc4[C@@](C)(O)[C@H]3C[C@@H]12` [TETRACYCLINE], the MIC80 entry with Enterococcus faecalis [19], in the assay on Klebsiella pneumoniae [23], in the assay on Klebsiella pneumoniae [24] and in the assay with Enterococcus faecalis [22] was “inactive” each time. Moreover, the MIC80 against Escherichia coli [17] was 3.13 µM (≈ 1.39 µg/mL); with Staphylococcus aureus [7], 0.78 µM (≈ 0.347 µg/mL); against Pseudomonas aeruginosa [9], 25 µM (≈ 11.1 µg/mL); in the assay with Acinetobacter baumannii [13] it was 12.5 µM (≈ 5.56 µg/mL); against Staphylococcus aureus [14] it was 0.78 µM (≈ 0.347 µg/mL); in the assay with Acinetobacter baumannii [15], 25 µM (≈ 11.1 µg/mL). For the same compound, the MIC80 against Pseudomonas aeruginosa [16] worked out at 25 µM (≈ 11.1 µg/mL); against Escherichia coli [18], 3.13 µM (≈ 1.39 µg/mL).

`CN[C@H](CC(C)C)C(=O)N[C@H]1C(=O)N[C@@H](CC(N)=O)C(=O)N[C@H]2C(=O)N[C@H]3C(=O)N[C@H](C(=O)N[C@H](C(=O)O)c4cc(O)cc(O)c4-c4cc3ccc4O)[C@H](O)c3ccc(c(Cl)c3)Oc3cc2cc(c3O[C@@H]2O[C@H](CO)[C@@H](O)[C@H](O)[C@H]2O[C@H]2C[C@](C)(N)[C@H](O)[C@H](C)O2)Oc2ccc(cc2Cl)[C@H]1O` [VANCOMYCIN HYDROCHLORIDE]: the MIC80 entry in the assay on Pseudomonas aeruginosa [25], with Klebsiella pneumoniae [23], in the assay with Acinetobacter baumannii [26], with Pseudomonas aeruginosa [27], with Klebsiella pneumoniae [24] and in the assay with Escherichia coli [28] was “inactive” throughout. In addition, the MIC80 result with Escherichia coli [29] and in the assay on Acinetobacter baumannii [30] was “inactive” throughout. In addition, the MIC80 was determined as 0.39 µM against Staphylococcus aureus [7], 13 µM against Enterococcus faecalis [10], 13 µM in the assay on Enterococcus faecalis [12] and 0.39 µM in the assay with Staphylococcus aureus [14].

For the compound `CC1(C)S[C@@H]2[C@H](NC(=O)Cc3ccccc3)C(=O)N2[C@H]1C(=O)O` [PENICILLIN G SODIUM], the MIC80 result in the assay on Enterococcus faecalis [19], in the assay with Pseudomonas aeruginosa [25], in the assay on Klebsiella pneumoniae [23], with Acinetobacter baumannii [26], with Pseudomonas aeruginosa [27] and in the assay with Klebsiella pneumoniae [24] was “inactive” in each case. Moreover, the MIC80 result in the assay on Escherichia coli [28], in the assay on Enterococcus faecalis [22], with Escherichia coli [29] and in the assay on Acinetobacter baumannii [30] was “inactive” each time. Also, the MIC80 in the assay on Staphylococcus aureus [7] and in the assay on Staphylococcus aureus [14] was 34 µM in each case.
